From ChEMBL document CHEMBL3272242, “Sulfamylurea hypoglycemic agents. 6. High-potency derivatives” (J Med Chem, 1976)

Tested on: Rattus norvegicus
Experiment: Hypoglycemic activity in 18 to 24 hrs-fasted rat assessed as reduction in blood glucose at 5 mg/kg, ip measured after 1 hr relative to saline-treated control
Format: functional
Design: scale not given: the % may be the effect or the level left
Conditions: route intraperitoneal
Outline: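 Unanesthetized male Charles River rats (200–250 g), fasted 18–24 h, in groups of five or six. Single ip dose. Tail-vein blood drawn before dosing and 1 h after. Glucose measured by ferricyanide reduction micromethod on an autoanalyzer. Value is the percent fall in blood glucose at 1 h versus a saline-treated control group. Significance levels are p < 0.05, 0.01 and 0.001.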

Compound	Activity
COc1ccc(Cl)cc1C(=O)NCC1CCN(S(=O)(=O)NC(=O)NC2CCCCC2)CC1.O	20%
CCCCCCNC(=O)NS(=O)(=O)N1CCC(CNC(=O)c2cc(Cl)ccc2OC)CC1	17%
COc1ccc(NC(=O)NS(=O)(=O)N2CCC(CCNC(=O)c3cc(Cl)ccc3OC)CC2)cc1.O	27%
COc1ccc(Cl)cc1C(=O)NCCC1CCN(S(=O)(=O)NC(=O)NC23CC4CC(CC(C4)C2)C3)CC1	29%
COc1ccc(Cl)cc1C(=O)NCCC1CCN(S(=O)(=O)NC(=O)NN2CCCCCC2)CC1	36%
O=C(NC1CCCCC1)NS(=O)(=O)N1CCC(CCNC(=O)C(F)(F)F)CC1	13%
CCCNC(=O)NS(=O)(=O)N1CCC(CCNC(=O)c2cc(C(F)(F)F)nn2C)CC1	11%
O=C(NC1CCCCC1)NS(=O)(=O)N1CCC(CCNC(=O)c2csnn2)CC1	19%
Cc1ncccc1C(=O)NCCC1CCN(S(=O)(=O)NC(=O)NC2CCCCC2)CC1	16%
O=C(NC1CCCCC1)NS(=O)(=O)N1CCC(CCNC(=O)C2Oc3ccccc3O2)CC1	8%
O=C(NC1CCCCC1)NS(=O)(=O)N1CCC(CCNC(=O)c2ccc3ccccc3n2)CC1	11%
O.O=C(NC1CCCCC1)NS(=O)(=O)N1CCC(CCNC(=O)c2ccnc3ccccc23)CC1	16%
COc1ccc2nccc(C(=O)NCCC3CCN(S(=O)(=O)NC(=O)NC4CCCCC4)CC3)c2c1.O	15%
COc1ncccc1C(=O)NCCC1CCN(S(=O)(=O)NC(=O)NCC2CCCO2)CC1 (centres undefined)	16%
COc1ncccc1C(=O)NCCC1CCN(S(=O)(=O)NC(=O)NCC2CCCCO2)CC1 (centres undefined)	12%
CCOCCNC(=O)NS(=O)(=O)N1CCC(CCNC(=O)c2cccnc2OC)CC1	7%
Cn1cc(C(=O)NCCC2CCN(S(=O)(=O)NC(=O)NC34CC5CC(CC(C5)C3)C4)CC2)c(=O)n(C)c1=O.O	27%
COc1ccc(Cl)cc1C(=O)NCC1CCN(S(=O)(=O)NC(=O)NC[C@@H]2C[C@@H]3C=C[C@@H]2C3)CC1 (relative stereo)	15%
COc1ccc(Cl)cc1C(=O)NCCC1CCN(S(=O)(=O)NC(=O)NC[C@@H]2C[C@@H]3CC[C@@H]2O3)CC1 (relative stereo)	30%
COc1ccc(Cl)cc1C(=O)NCCC1CCN(S(=O)(=O)NC(=O)NC[C@H]2C[C@@H]3CC[C@@H]2O3)CC1.O (relative stereo)	27%
O=C(NC[C@@H]1C[C@@H]2C=C[C@@H]1C2)NS(=O)(=O)N1CCC(CCNC(=O)C(F)(F)F)CC1 (relative stereo)	22%
Cc1cccc(C(=O)NCCC2CCN(S(=O)(=O)NC(=O)NC[C@@H]3C[C@@H]4C=C[C@@H]3C4)CC2)n1 (relative stereo)	20%
Cc1ncccc1C(=O)NCCC1CCN(S(=O)(=O)NC(=O)NC[C@@H]2C[C@@H]3C=C[C@@H]2C3)CC1.O (relative stereo)	16%
COc1ccncc1C(=O)NCCC1CCN(S(=O)(=O)NC(=O)NC[C@@H]2C[C@@H]3C=C[C@@H]2C3)CC1 (relative stereo)	14%
O=C(NC[C@@H]1C[C@@H]2C=C[C@@H]1C2)NS(=O)(=O)N1CCC(CCNC(=O)c2ccc3ccccc3n2)CC1 (relative stereo)	21%
COc1ccc2nccc(C(=O)NCCC3CCN(S(=O)(=O)NC(=O)NC[C@@H]4C[C@@H]5C=C[C@@H]4C5)CC3)c2c1 (relative stereo)	10%
COc1ncccc1C(=O)NCCC1CCN(S(=O)(=O)NC(=O)NC[C@H]2C[C@@H]3C=C[C@@H]2C3)CC1 (relative stereo)	20%
COc1ncccc1C(=O)NCCC1CCN(S(=O)(=O)NC(=O)NC[C@@H]2C[C@@H]3CC[C@@H]2O3)CC1 (relative stereo)	34%
COc1ncccc1C(=O)NCCC1CCN(S(=O)(=O)NC(=O)NC[C@H]2C[C@@H]3CC[C@@H]2O3)CC1 (relative stereo)	14%
